Data: ChEMBL document CHEMBL4732130, “Synthesis and characterization of 1,2,4-triazolo[1,5-a]pyrimidine-2-carboxamide-based compounds targeting the PA-PB1 interface of influenza A virus polymerase” (Eur J Med Chem, 2021)
pEC50, pIC50: −log10 of the molar value. Values after ≈ are worked out from the molar mass of the structure shown. Values joined by “and” are separate entries in the source; they are usually repeats but may differ in a detail not shown here. Equal entries are not always repeated.

Legend:
Influenza A virus = assay: Antiviral activity against Influenza A virus A/PR/8/34 (H1N1) infected in MDCK cells assessed as reduction in plaque formation treated 1 hr post viral infection and measured after 48 hrs post-infection by toluidine blue staining based plaque reduction assay; type: functional, organism-based; details: A/Puerto Rico/8/1934(H1N1)
[1] = Cytotoxicity in dog MDCK cells assessed as reduction in cell viability incubated for 24 to 120 hrs by MTT assay; type: cell-based, Canis lupus familiaris; details: time 24-120 hrs
[2] = Inhibition of Influenza A virus 6His-tagged PA (239 to 716 residues)/GST-tagged PB1 (1 to 25 residues) expressed in Escherichia coli BL21 pLysS protein-protein interaction using 3,3',5,5'tetramethylbenzedine as substrate by ELISA
MDCK = assay: (§1) Cytotoxicity against dog MDCK cells assessed as reduction in cell viability incubated for 48 hrs by MTT assay; type: cell-based, Canis lupus familiaris; details: mdck, 48 h
Method in brief: (§2)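 MDCK cells seeded at 2 × 10^4/well and grown 24 h, then given serial compound dilutions in DMEM with 10% FBS (DMSO control) for 48 h at 37 °C. MTT (5 mg/mL stock) added for 4 h, cells solubilised overnight, OD read at 620 nm. […] Mean ± SD of ≥3 independent experiments in duplicate.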

[3] = Protein binding in human plasma assessed as unbound fraction at 5 uM incubated for 4 hrs by UPLC/MS-MS based rapid equilibrium dialysis method; type: ADME, cell-free
Method in brief: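 Compound at 5 µM in human plasma, dialysed against buffer by rapid equilibrium dialysis for 4 h at 37 °C. Chamber aliquots matrix-matched, precipitated with acetonitrile, and quantified by UPLC-MS/MS peak areas.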

[4] = Metabolic stability in human liver microsomes assessed as compound remaining at 10 uM preincubated for 5 mins followed by NADPH addition and measured after 60 mins by LC-MS/MS analysis; type: ADME, Microsome; details: time 65 min, read-out: Stabilty
Method in brief: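 Compound at 10 µM preincubated 5 min at 37 °C with human liver microsomes (1 mg/mL) in 0.1 M phosphate, pH 7.4. Reaction started with 2 mM NADPH. Samples taken at 0, 10, 20, 40 and 60 min, quenched in cold acetonitrile containing labetalol internal standard, and centrifuged. Analysed by LC-MS/MS (Q-TOF) for percent unchanged compound and metabolites. Half-life and intrinsic clearance estimated.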

[5] = Equilibrium solubility of the compound in phosphate buffer at pH 7.4 incubated for 2 hrs; type: physicochemical; details: for solubility: buffer, pH 7.4, 2 h, 2 h; for solubility thermodynamic at 2 h: phosphate buffer, pH 7.4
[6] = target: RNA-directed RNA polymerase (Influenza A virus (strain A/Puerto Rico/8/1934 H1N1), UniProt P03428+P03431+P03433); assay: Inhibition of RdRP activity in Influenza A virus A/PR/8/34 (H1N1) infected in HEK293T cells co-transfected with NP/PA/PB1/PB2/pPolI-Flu-ffLuc/pRL-SV40 incubated for 24 hrs by minireplicon based dual luciferase assay; type: cell-based, Influenza A virus (A/Puerto Rico/8/1934(H1N1))
Method in brief: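 HEK293T cells (2 × 10^5/well) plated overnight, then calcium-phosphate transfected with PB1, PB2, PA and NP plasmids (100 ng each), pPolI-Flu-ffLuc reporter (50 ng; WSN segment 8 noncoding ends) and pRL-SV40 (50 ng), with compound or DMSO present. Medium replaced at 5 h with compound-containing DMEM. Dual luciferase read at 24 h. Firefly normalised to Renilla, DMSO set as 100% polymerase activity.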

[7] = as §1; type: cell-based, Canis lupus familiaris; details: MDCK cells; method in brief: as §2

SMILES	pEC50 (Influenza A virus)	pIC50 [2]	CC50 (MDCK) [µM]	also measured
COc1ccc(C(=O)Nc2nc3n(n2)C(c2ccccc2)C=C(C)N3)cc1 (stereo not given)	< 4.00			CC50 [1]: > 250 µM
Cc1cc(-c2ccccc2)n2nc(C(=O)Nc3sc(C)c(C)c3C(N)=O)nc2n1	< 4.30	< 3.70	> 250	
Cc1cc(-c2ccccc2)n2nc(C(=O)Nc3c(C(N)=O)sc4ncccc34)nc2n1	< 4.00	5.48	> 250	
Cc1cc(-c2ccccc2)nc2nc(C(=O)Nc3ccccc3C(N)=O)nn12	4.51	5.15	> 250	Fu [3]: 22.45%; remaining at 1 h, 10 µM [4]: 76%; solubility [5]: 82.2 uM and 30.6 ug ml-1; pEC50 [6]: 5.24
Cc1cc(-c2ccccc2)nc2nc(C(=O)Nc3ccsc3C(N)=O)nn12	< 4.00	4.30	240	
Cc1cc(-c2ccccc2)n2nc(C(=O)Nc3sc4c(c3C(=O)Nc3ccccn3)CCCCC4)nc2n1	4.32	4.64	> 250	
Cc1cc(-c2ccccc2)nc2nc(C(=O)Nc3c(C(N)=O)sc4ncccc34)nn12	4.37	< 3.70	51	
Cc1cc(-c2ccccc2)n2nc(C(=O)Nc3c(C(N)=O)sc4ccccc34)nc2n1	4.66	< 3.70	> 250	
Cc1cc(-c2ccccc2)nc2nc(C(=O)Nc3sc4c(c3C(=O)O)CCCCC4)nn12	4.15	4.74	> 250	
Cc1cc(-c2ccccc2)n2nc(C(=O)Nc3sc4c(c3C(N)=O)CCCC4)nc2n1	4.49	4.82	> 250	
Cc1cc(-c2ccccc2)n2nc(C(=O)Nc3c(C(N)=O)sc4c3CCCCC4)nc2n1	< 4.30	< 3.70	90	
Cc1cc(-c2ccccc2)n2nc(C(=O)Nc3sc4c(c3C(=O)O)CCCCC4)nc2n1	4.30	4.72	> 250	
Cc1cc(-c2ccccc2)n2nc(C(=O)Nc3sc4c(c3C(N)=O)CCC4)nc2n1	4.66	5.21	> 250	
Cc1cc(-c2ccccc2)n2nc(C(=O)Nc3ccccc3C(N)=O)nc2n1	< 4.00	4.96	> 250	solubility [5]: 17.6 uM and 6.55 ug ml-1
Cc1cc(-c2ccccc2)n2nc(C(=O)Nc3sc4ccccc4c3C(N)=O)nc2n1	4.31	< 3.70	> 250	
Cc1cc(-c2ccccc2)n2nc(C(=O)Nc3nc4ccccc4s3)nc2n1	< 4.30	4.68	> 250	
CCC1CCc2c(sc(NC(=O)c3nc4nc(C)cc(-c5ccccc5)n4n3)c2C(N)=O)C1 (stereo not given)	4.82	< 3.70	> 250	
Cc1cc(-c2ccccc2)nc2nc(C(=O)Nc3nc4ccccc4s3)nn12		< 3.70	233	
Cc1cc(-c2ccccc2)n2nc(C(=O)Nc3ccsc3C(N)=O)nc2n1	4.37	4.51		CC50 at 48 h [7]: 250 µM
COc1cc2nc(N3CCN(C(=O)c4ccco4)CC3)nc(N)c2cc1OC [PRAZOSIN]				solubility thermodynamic at 2 h [5]: 62.8 µM (≈ 24.1 µg/mL)
CC(=O)[C@H]1CC[C@H]2[C@@H]3CCC4=CC(=O)CC[C@]4(C)[C@H]3CC[C@]12C [PROGESTERONE]				solubility thermodynamic at 2 h [5]: 6.5 µM (≈ 2.04 µg/mL)
NC(=O)c1ncn([C@@H]2O[C@H](CO)[C@@H](O)[C@H]2O)n1 [RIBAVIRIN]	5.00			CC50 at 48 h [7]: > 250 µM; pEC50 [6]: 4.62
